Experimental findings from publication PMC3437190 (Chemistry & biology, 2012) are described below.

The term Kd denotes the equilibrium constant for the complex coming apart. Read a high Kd as weaker binding.

Like-named read-outs stand apart in the source and are kept apart here.

The target of one assay is T1, StaC (Streptomyces sp. TP-A0274, UniProt A3KBE8).
T1 sequence (A3KBE8 1-545): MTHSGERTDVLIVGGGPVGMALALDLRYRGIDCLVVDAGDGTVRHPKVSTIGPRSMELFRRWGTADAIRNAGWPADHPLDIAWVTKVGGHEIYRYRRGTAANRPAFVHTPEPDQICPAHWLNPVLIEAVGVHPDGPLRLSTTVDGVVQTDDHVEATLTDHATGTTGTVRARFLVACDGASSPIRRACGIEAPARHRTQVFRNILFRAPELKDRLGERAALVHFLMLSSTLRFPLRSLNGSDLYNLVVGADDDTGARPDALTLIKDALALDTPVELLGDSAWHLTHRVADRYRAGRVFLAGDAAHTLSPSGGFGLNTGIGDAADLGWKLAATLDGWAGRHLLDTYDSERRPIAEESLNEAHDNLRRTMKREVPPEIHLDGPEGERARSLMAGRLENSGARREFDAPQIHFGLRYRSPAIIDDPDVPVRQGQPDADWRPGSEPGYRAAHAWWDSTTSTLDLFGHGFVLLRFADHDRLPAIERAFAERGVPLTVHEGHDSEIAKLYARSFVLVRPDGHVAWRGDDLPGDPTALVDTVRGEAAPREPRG
Briefly: Isothermal titration calorimetry of FAD with FAD-free. The assay is classed as binding. The essentials:
(§1)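 Recombinant His-tagged protein was expressed in Rosetta 2 (DE3) pLysS E. coli without added riboflavin (0.1 mM IPTG, 21°C, ~20 h). It was Ni(II)-affinity purified and gel-filtered on Superdex-200. The protein isolates free of FAD, so no stripping step was used. Concentration by A280 using theoretical extinction coefficient. FAD titrated by MicroCal ITC, at least triplicate runs. Single-site Kb converted to Kd.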
A general note: Isothermal titration calorimetry measures the heat released or taken up as one component is titrated into another.

In a further assay the target is T2, InkE (Nonomuraea longicatena, UniProt Q27IF2).
T2 sequence (Q27IF2 1-525): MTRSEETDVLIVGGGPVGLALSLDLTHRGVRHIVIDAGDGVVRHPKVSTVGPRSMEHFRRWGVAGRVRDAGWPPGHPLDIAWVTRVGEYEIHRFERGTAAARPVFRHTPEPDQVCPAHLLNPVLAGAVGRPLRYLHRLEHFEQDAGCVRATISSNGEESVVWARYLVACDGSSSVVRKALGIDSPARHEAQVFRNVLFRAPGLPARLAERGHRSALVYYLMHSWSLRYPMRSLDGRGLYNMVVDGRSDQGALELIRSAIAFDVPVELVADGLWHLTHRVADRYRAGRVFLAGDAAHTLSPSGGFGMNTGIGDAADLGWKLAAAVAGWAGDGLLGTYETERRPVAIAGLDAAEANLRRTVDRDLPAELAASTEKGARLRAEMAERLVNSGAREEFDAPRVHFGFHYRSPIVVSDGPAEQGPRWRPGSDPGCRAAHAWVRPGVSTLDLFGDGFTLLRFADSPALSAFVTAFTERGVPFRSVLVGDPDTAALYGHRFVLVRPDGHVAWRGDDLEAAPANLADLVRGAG
The description is as above. The assay is classed as binding. The essentials: as §1

The target of assay [1] is T3, RebC (Lentzea aerocolonigenes, UniProt Q8KI25).
T3 sequence (Q8KI25 1-529): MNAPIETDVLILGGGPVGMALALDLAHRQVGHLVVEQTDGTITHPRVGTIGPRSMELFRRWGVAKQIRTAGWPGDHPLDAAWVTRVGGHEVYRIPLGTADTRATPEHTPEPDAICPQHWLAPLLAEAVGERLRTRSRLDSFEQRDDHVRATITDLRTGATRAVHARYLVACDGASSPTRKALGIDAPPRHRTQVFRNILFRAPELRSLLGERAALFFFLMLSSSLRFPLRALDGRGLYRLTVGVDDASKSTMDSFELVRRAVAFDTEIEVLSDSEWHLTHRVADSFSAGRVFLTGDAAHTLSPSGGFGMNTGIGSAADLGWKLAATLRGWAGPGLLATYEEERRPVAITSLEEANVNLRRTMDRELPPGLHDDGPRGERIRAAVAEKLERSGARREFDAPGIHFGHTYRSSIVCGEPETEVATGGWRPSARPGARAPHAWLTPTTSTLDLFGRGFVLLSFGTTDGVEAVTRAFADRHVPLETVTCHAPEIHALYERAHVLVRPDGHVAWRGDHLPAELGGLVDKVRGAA
Briefly: Isothermal titration calorimetry of FAD with FAD-free. The assay is classed as binding. The essentials: (§2)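 Recombinant His-tagged protein was expressed in Rosetta 2 (DE3) pLysS E. coli (0.1 mM IPTG, 21°C, ~20 h) and captured on Ni(II) resin. Flavin was stripped on-column with 2 M KBr/2 M urea, then the protein was eluted with 200 mM imidazole and gel-filtered on Superdex-200. Concentration by A280 using theoretical extinction coefficient. FAD titrated by MicroCal ITC, at least triplicate runs. Single-site Kb converted to Kd.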

For another assay, the target named is T4, AtmC (Actinomadura melliaura, UniProt Q0H2X3).
T4 sequence (Q0H2X3 1-534): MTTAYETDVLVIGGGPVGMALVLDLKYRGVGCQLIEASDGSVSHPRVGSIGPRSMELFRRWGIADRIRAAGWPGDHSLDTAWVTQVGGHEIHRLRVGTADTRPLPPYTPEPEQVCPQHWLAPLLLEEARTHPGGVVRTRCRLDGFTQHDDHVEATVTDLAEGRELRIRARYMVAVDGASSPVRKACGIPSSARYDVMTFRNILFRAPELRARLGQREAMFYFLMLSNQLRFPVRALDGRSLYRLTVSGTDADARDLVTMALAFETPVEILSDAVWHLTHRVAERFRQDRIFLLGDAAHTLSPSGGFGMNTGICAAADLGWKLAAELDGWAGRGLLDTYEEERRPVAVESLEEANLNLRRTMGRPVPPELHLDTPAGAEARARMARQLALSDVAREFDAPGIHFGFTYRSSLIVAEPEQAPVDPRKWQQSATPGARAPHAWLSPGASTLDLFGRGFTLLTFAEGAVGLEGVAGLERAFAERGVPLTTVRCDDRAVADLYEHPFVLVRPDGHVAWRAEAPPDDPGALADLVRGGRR
Described as above. The format is binding. Put shortly:
as §2

The next assay has as its target RebC-10x (Lentzea aerocolonigenes, UniProt Q8KI25, A231S/E36D/F216V/G48S/Q117A/Q37A/R239N/R46K/T241V/T38G). Briefly: Isothermal titration calorimetry of FAD with FAD-free. The format is binding.
In assay [2] the target is T3, RebC. The assay is classed as binding. Put shortly: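 Control ITC on RebC purified by Ni(II) affinity and Superdex-200 without the KBr/urea wash, retaining ~68% bound FAD. It tests fitting of partially occupied protein, since the fitting software assumes no ligand in the cell before the first injection. FAD titrated, at least triplicate runs. Single-site Kb converted to Kd.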

A further assay deals with StaC-10x. Briefly: Isothermal titration calorimetry, FAD binding to StaC-10x. The settings on record: StaC-10x versus RebC. The essentials:
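It was used as isolated at ~33% FAD occupancy, because on-column KBr/urea stripping left the protein non-elutable. Concentration by BioRad protein assay against BSA standard. FAD titrated by ITC, two runs. Single-site Kb converted to an approximate Kd.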

On to `Cc1cc2nc3c(=O)[nH]c(=O)nc-3n(C[C@H](O)[C@H](O)[C@H](O)COP(=O)(O)OP(=O)(O)OC[C@H]3O[C@@H](n4cnc5c(N)ncnc54)[C@H](O)[C@@H]3O)c2cc1C` [FAD, flavin adenine dinucleotide], for which the dissociation constant Kd was determined as 15000 nM on StaC; 59000 nM on InkE; 20 ± 12 nM on RebC [1]; 73 ± 28 nM at AtmC; 600 ± 55 nM at RebC-10x; 31 nM at RebC [2].
Consider `Cc1cc2nc3c(=O)[nH]c(=O)nc-3n(C[C@H](O)[C@H](O)[C@H](O)COP(=O)(O)OP(=O)(O)OC[C@H]3O[C@@H](n4cnc5c(N)ncnc54)[C@H](O)[C@@H]3O)c2cc1C` [FAD], for which the “FAD binding weaker than RebC” value in the assay with StaC-10x stood at 30 fold.
